Source: PubChem BioAssay
TRPML3 ag: activates the human TRPML3 channel. AID 1448. HEK293 TRPML3-YFP, Fluo-8 calcium fluorescence; 100% = the carbachol control signal. actives 0.29% (n = 220,000). activation, % at 3 µM;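 active = activation above its plate's cutoff, the mean activation of the plate's test wells plus 3 SD, cut at about 12% in these data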;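 also: 0% = DMSO only wells and 100% = carbachol wells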
Target sequence (Q8TDD5 whole entry, looked up): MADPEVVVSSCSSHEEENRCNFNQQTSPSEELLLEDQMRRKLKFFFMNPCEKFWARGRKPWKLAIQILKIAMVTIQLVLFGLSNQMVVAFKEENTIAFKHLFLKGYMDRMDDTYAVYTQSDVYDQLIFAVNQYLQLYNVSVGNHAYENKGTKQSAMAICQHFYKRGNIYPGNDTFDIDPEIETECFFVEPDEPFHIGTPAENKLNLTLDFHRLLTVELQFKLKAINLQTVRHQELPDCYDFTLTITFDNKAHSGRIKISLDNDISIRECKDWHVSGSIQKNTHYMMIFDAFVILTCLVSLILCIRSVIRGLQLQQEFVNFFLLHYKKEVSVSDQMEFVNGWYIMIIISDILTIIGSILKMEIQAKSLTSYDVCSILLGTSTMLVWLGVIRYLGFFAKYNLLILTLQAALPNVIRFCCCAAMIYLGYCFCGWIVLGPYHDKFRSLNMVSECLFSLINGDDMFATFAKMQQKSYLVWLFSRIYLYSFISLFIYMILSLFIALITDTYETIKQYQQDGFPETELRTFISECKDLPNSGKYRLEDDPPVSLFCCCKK
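system = HEK293 cells stably carrying human TRPML3-YFP | doses = one concentration, 3 µM nominal, 0.3% DMSO | timing = dye loading 1 h 37 °C then 30 min ambient, 125 s read | detection = Fluo-8 calcium dye fluorescence, ex 470-495, em 515-575 nm | benchmarks = high control carbachol 87 µM, low control DMSO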
OXTR potentiator: human OXTR potentiation. CHO-OTR cells, Fluo-8 calcium fluorescence, potentiator mode; 0% = oxytocin EC15, 100% = EC100. P30559. AID 2445. actives 0.061% (n = 320,000). activation, % at 3 µM;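 active = activation above that plate's cutoff, the mean activation of tested compounds plus 3 SD, cut at about 6.6% in these data, passing the limit was not always enough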;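 also: 100% uses oxytocin at 75 nM as the full agonist control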
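System: human OTR in CHO cells; Also added: sub-maximal oxytocin, roughly EC15; Timing: compound 6 min at room temperature before oxytocin, 100 s read; Technique: Fluo-8 intracellular calcium fluorescence, ex 470-495, em 515-575 nm; Controls: oxytocin EC15 low and EC100 high; Replication: singlicate.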
TRPN1 ag: zebrafish TRPN1 (NompC) channel agonism; HEK293 zebrafish TRPN1-YFP, Fluo-8 calcium fluorescence; 100% = response to 87 µM carbachol; activation, % at 3 µM; actives 0.18% (n = 220,000);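 active = activation above its plate's cutoff, the mean activation of test wells on that plate plus 3 SD, cut at about 19% in these data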;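 also: 0% = DMSO alone and 100% = 87 µM carbachol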
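Material: zebrafish TRPN1-YFP in HEK293 cells. Doses: one dose of 3 µM, 0.3% DMSO. Incubation: dye 1 h 37 °C plus 30 min RT. Measured by: intracellular calcium fluorescence with Fluo-8.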
V1R ag counter: activates human V1a receptor in oxytocin agonist counter-screen. activation, % at 3 µM. CHO-V1R cells, Fluo-8 calcium fluorescence, agonist mode; 0% DMSO, 100% 3 nM vasopressin. actives 0.25% (n = 320,000). AID 2797;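 active = activation above the mean activation of all tested compounds plus 3 SD, per screening run, cut at about 20% in these data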;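 also: signal is peak over basal fluorescence ratio across a 100 second FLIPR read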
OXTR agonist: human OXTR agonism | P30559 | CHO-OTR cells, Fluo-8 calcium fluorescence; normalized: DMSO 0%, oxytocin 100% | activation, % at 3 µM | actives 0.32% (n = 320,000);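 active = activation above the mean of all tested compounds plus 3 SD, cutoff set per screening run, cut at about 20% in these data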;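 also: peak over basal fluorescence ratio from a 100 s FLIPR kinetic read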
An asterisk follows results filed as active. Most compounds without a hit are left out; they make up all but 0.55% or so of the library.

Screening Cc1ccc([N+](=O)[O-])cc1N returned TRPML3 ag 0, OXTR potentiator -2, TRPN1 ag 0, V1R ag counter 0 and OXTR agonist 0.
COc1ccc(/C=C/C(=O)c2ccc3c(c2)OCO3)c(OC)c1 was read as TRPML3 ag -1, OXTR potentiator -6, TRPN1 ag -1, V1R ag counter 1 and OXTR agonist 0.
CC1=C/C(=C\C=C(C#N)C#N)N(C)c2ccccc21 was read as TRPML3 ag 17*, OXTR potentiator -9, TRPN1 ag 27*, V1R ag counter 32* and OXTR agonist 23*.
`O=C1/C(=C\c2cccc([N+](=O)[O-])c2O)SC(=S)N1Cc1ccccc1` gave OXTR potentiator -18, V1R ag counter 7 and OXTR agonist 2.
Screening COc1ccccc1NC(=S)N(CCCN1CCOCC1)Cc1cccs1 returned TRPML3 ag 0, OXTR potentiator -10, TRPN1 ag 10, V1R ag counter 0 and OXTR agonist -1.
Screening C=CCn1c(SCC(=O)C23CC4CC(CC(C4)C2)C3)nc(O)cc1=O returned TRPML3 ag 1, OXTR potentiator -8, TRPN1 ag 0, V1R ag counter 0 and OXTR agonist 0.
CCOC(=O)N1CCN(C(=O)Cn2nc(C)n3nc(-c4ccccc4)cc3c2=O)CC1 was read as OXTR potentiator -6, V1R ag counter 4 and OXTR agonist 3.
Screening O=C(O)c1cc(Cl)ccc1-c1ccc(/C=C/c2cc(C(F)(F)F)[nH]c(=O)n2)o1 returned TRPML3 ag 13*, OXTR potentiator -8, TRPN1 ag 29*, V1R ag counter 17 and OXTR agonist 14.
For COc1cc(/C=C/C(=O)/C=C(O)/C=C/c2ccc(O)c(OC)c2)ccc1O the results were OXTR potentiator -10, V1R ag counter 41* and OXTR agonist 33*.
Screening CCOC(=O)/C(=C/C=C1\Sc2ccccc2N1CC)C(C)=O returned TRPML3 ag 23*, OXTR potentiator -17, TRPN1 ag 51*, V1R ag counter 49* and OXTR agonist 46*.
`CCCNC(=O)COc1coc(CN2CCN(c3cccc(Cl)c3)CC2)cc1=O` gave OXTR potentiator -7, V1R ag counter 1 and OXTR agonist 0.
Screening COc1cc(/C=C2\CC/C(=C\c3ccc(OCCO)c(OC)c3)C2=O)ccc1OCCO returned TRPML3 ag 27*, OXTR potentiator -19, TRPN1 ag 50*, V1R ag counter 43* and OXTR agonist 30*.
`O=C(c1ccc([N+](=O)[O-])cc1)N(Cc1ccc(Br)cc1)N1C(=O)CCCC1=O` gave TRPML3 ag 95*, OXTR potentiator -7, TRPN1 ag 47*, V1R ag counter 1 and OXTR agonist 2.
`CN(C(=O)c1ccc(NC(=O)Cc2ccc([N+](=O)[O-])cc2)cc1)C1CCCC1` gave OXTR potentiator -12, V1R ag counter 21* and OXTR agonist 22*.
`COCCCn1c(=NC(=O)c2ccccc2)c(C#N)cc2c(=O)n3cccc(C)c3nc21` gave TRPML3 ag 25*, OXTR potentiator -7, TRPN1 ag 37*, V1R ag counter -2 and OXTR agonist -2.
Screening COc1ccc(C2(C)NC(=O)N(CC(=O)Nc3cccnc3Cl)C2=O)cc1 (configuration not stated) returned OXTR potentiator -3, V1R ag counter 5 and OXTR agonist 7.
`CCN1CCN(C(=O)C2CCN(C(=O)Nc3ccccc3)CC2)CC1` gave OXTR potentiator 1, V1R ag counter 0 and OXTR agonist 1.
For CC(=O)c1ccc(NC(=S)NC(NC(=O)c2ccco2)C(Cl)(Cl)Cl)cc1 (configuration not stated) the results were TRPML3 ag 2, OXTR potentiator -24, TRPN1 ag 1, V1R ag counter 38* and OXTR agonist 61*.
`O=C(Cc1ccccc1)NNC(=O)C1CC=CCC1` (configuration not stated) gave OXTR potentiator 2, V1R ag counter 0 and OXTR agonist 0.
